According to ChEMBL document CHEMBL4138133, “2,3-Dihydro-3β-methoxy Withaferin-A Protects Normal Cells against Stress: Molecular Evidence of Its Potent Cytoprotective Activity” (J Nat Prod, 2017):
Calls of active or inactive are those of the source. The calls are words filed in the database; no cut-off is given here.

Experiments:
TIG-3 [1] = assay: Cytoprotective activity against etoposide-induced stress in human TIG3 cells assessed as increase in cell survival pretreated with etoposide for 24 hrs followed by compound addition measured after 2 days by crystal violet staining based assay; type: functional
TIG-3 [2] = assay: Cytotoxicity against human TIG3 cells assessed as reduction in cell viability at 1 to 10 uM after 72 hrs; type: cell-based; settings: tig-3, 72 h
How it was run: (§1)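 Normal fibroblasts in DMEM/10% FBS at 37 °C given 0.15 to 50 μM compound for 48 or 72 h; viability determined; triplicate, mean ± SEM.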

TIG-3 [3] = assay: Cytoprotective activity against human TIG3 cells assessed as increase in cell viability at 1.5 to 3 uM pretreated with Wi-A at 0.3 uM for 24 hrs followed by compound addition measured after 48 hrs; type: functional, cell-based
How it was run: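 TIG-3 cells pretreated with 0.3 μM Wi-A for 24 h, then incubated with 1.5 or 3 μM compound for 48 h before viability was read. Triplicate, mean ± SEM.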

[4] = biological target: Kelch-like ECH-associated protein 1 (Homo sapiens, UniProt Q14145); assay: Activation of keap1 in human TIG3 cells assessed as Nrf2 nuclear accumulation at 0.6 uM by immuno staining analysis; type: cell-based
How it was run: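 Methanol-fixed (chilled absolute methanol) TIG-3 fibroblasts treated with Wi-A or 3βmWi-A; immunofluorescence staining with antibodies, imaged by epifluorescence microscopy; signal quantitated from three independent experiments.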

TIG-3 [5] = assay: Induction of oxidative stress in human TIG3 cells assessed as increase in GADD45alpha mRNA levels by RT-PCR analysis; type: cell-based
How it was run: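 Total RNA from treated TIG-3 cells; cDNA from 2 μg RNA; PCR 95 °C 10 min, 30 cycles (95 °C 45 s, 58 °C 1 min, 72 °C 45 s), 72 °C 10 min; products on 0.8% agarose, band densitometry; three independent experiments.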

TIG-3 [6] = assay: Induction of oxidative stress in human TIG3 cells assessed as increase in CARF expression level at 0.6 uM by immunoblot analysis; type: cell-based; settings: tig-3, 0.6 µM
How it was run: (§2)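 TIG-3 cells treated with compound, lysed in NP40 buffer (centrifuged 20 min, 4 °C); 10−20 μg protein immunoblotted for indicated proteins; band quantitation from three independent experiments, Student's t or Mann−Whitney test.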

TIG-3 [7] = assay: Cytoprotective activity against UV irradiation-induced stress in human TIG3 cells assessed as increase in cell survival at 3 uM irradiated with 50 mJ/cm2 of UV radiations followed by compound addition measured after 72 hrs by crystal violet staining based assay; type: functional
Homo sapiens = species: Homo sapiens; assay: Induction of AKT/p38/p44 MAPK-mediated survivin expression level in H2O2 treated human TIG3 cells at 0.6 uM pretreated with H2O2 for 2 hrs followed by compound addition by immunoblot analysis
How it was run: (§3)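 TIG-3 cells stressed with H2O2 (500 μM, 2 h), then recovered in medium containing 0.3 or 0.6 μM compound. Lysed in NP40 buffer; 10−20 μg protein immunoblotted for pAkt Ser473, p-p38 Thr180/Tyr182, p-p44/42 Thr202/Tyr204, β-catenin, survivin, Bcl-2 or full-length PARP-1. Triplicate experiments.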

WI-38 [8] = assay: Cytotoxicity against human WI38 cells assessed as inhibition of colony formation by crystal violet staining based assay; type: cell-based
How it was run: (§4)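 500 cells/well seeded, cultured about 2 weeks with medium (control or compound-supplemented) renewed every fourth day; colonies fixed, stained, counted; triplicates, Student's t test.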

[9] = biological target: RAC-alpha serine/threonine-protein kinase (Homo sapiens) (UniProt P31749); assay: Induction of Akt phosphorylation at Ser473 residues in H2O2 treated human TIG3 cells at 0.6 uM pretreated with H2O2 for 2 hrs followed by compound addition by immunoblot analysis; how it was run: as §3
[10] = biological target: Mitogen-activated protein kinase 3 (Homo sapiens) (UniProt P27361); assay: Induction of ERK1 phosphorylation at Thr202 residues in H2O2 treated human TIG3 cells at 0.6 uM pretreated with H2O2 for 2 hrs followed by compound addition by immunoblot analysis; how it was run: as §3
TIG-3 [11] = assay: Cytoprotective activity against H2O2-induced oxidative stress in human TIG3 cells assessed as increase in cell survival at 3 uM pretreated with H2O2 for 2 hrs followed by compound addition measured after 72 hrs by crystal violet staining based assay; type: functional
TIG-3 [12] = assay: Decrease in keap1 expression level in human TIG3 cells at 0.3 to 3 uM by immunoblot analysis; type: ADME, cell-based; settings: tig-3, 3 µM; how it was run: as §2
TIG-3 [13] = assay: Cytoprotective activity against cisplatin-induced stress in human TIG3 cells assessed as increase in cell survival pretreated with cisplatin for 24 hrs followed by compound addition measured after 2 days by crystal violet staining based assay; type: functional
TIG-3 [14] = assay: Cytotoxicity against human TIG3 cells assessed as cell death at 0.6 uM; type: cell-based; settings: tig-3, 0.6 µM
How it was run: (§5)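 Phase-contrast microscopy of morphology of control and treated normal human TIG-3 fibroblasts.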

[15] = biological target: Mitogen-activated protein kinase 1 (Homo sapiens) (UniProt P28482); assay: Induction of ERK2 phosphorylation at Tyr204 residues in UV-irradiated human TIG3 cells using 50 mJ/cm2 of UV radiations followed by compound addition by immuno fluorescence staining based analysis
How it was run: (§6)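 TIG-3 fibroblasts (DMEM, 10% FBS, 37 °C) stressed with H2O2 (500 μM, 2 h) or UV (50 mJ/cm2), then recovered in compound-supplemented medium. Cells fixed in chilled absolute methanol and immunostained for the marker. Images taken by fluorescence microscopy and staining intensity quantified. Triplicate experiments.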

TIG-3 [16] = assay: Cytoprotective activity against doxorubicin-induced stress in human TIG3 cells assessed as increase in cell survival pretreated with doxorubicin for 24 hrs followed by compound addition measured after 2 days by crystal violet staining based assay; type: functional
TIG-3 [17] = assay: Cytotoxicity against human TIG3 cells assessed as induction of morphological changes at 0.3 to 1.5 uM after 48 hrs by phase contrast microscopy; type: cell-based; settings: tig-3, 48 h; how it was run: as §5
TIG-3 [18] = assay: Cytotoxicity against human TIG3 cells assessed as inhibition of colony formation by crystal violet staining based assay; type: cell-based; how it was run: as §4
TIG-3 [19] = assay: Cytoprotective activity against H2O2-induced oxidative stress in human TIG3 cells assessed as decrease in phosphorylated ATM level at 0.6 uM pretreated with H2O2 for 2 hrs followed by compound addition by immuno fluorescence staining based analysis; type: functional, cell-based; how it was run: as §6
TIG-3 [20] = assay: Cytoprotective activity against H2O2-induced oxidative stress in human TIG3 cells assessed as increase in full length PARP level at 0.6 uM pretreated with H2O2 for 2 hrs followed by compound addition by immunoblot analysis; type: functional, cell-based; how it was run: as §3
[21] = biological target: RAC-alpha serine/threonine-protein kinase (Homo sapiens) (UniProt P31749); assay: Induction of AKT-mediated beta-catenin expression level in H2O2 treated human TIG3 cells at 0.6 uM pretreated with H2O2 for 2 hrs followed by compound addition by immunoblot analysis; how it was run: as §3
TIG-3 [22] = assay: Cytotoxicity against human TIG3 cells assessed as decrease in ROS generation at 1.5 to 3 uM after 48 hrs; type: cell-based; settings: tig-3, 48 h
WI-38 [23] = assay: Cytotoxicity against human WI38 cells assessed as reduction in cell viability at 1 to 10 uM after 72 hrs; type: cell-based; settings: wi-38, 72 h; how it was run: as §1
TIG-3 [24] = assay: Cytotoxicity against human TIG3 cells assessed as induction of senescence at 70 to 72 population doubling at 0.5 uM; type: cell-based; settings: tig-3, 0.5 µM
[25] = biological target: Mitogen-activated protein kinase 3 (Homo sapiens) (UniProt P27361); assay: Induction of ERK1 phosphorylation at Thr202 residues in H2O2 treated human TIG3 cells pretreated with H2O2 for 2 hrs followed by compound addition by immuno fluorescence staining based analysis; how it was run: as §6

Mitogen-activated protein kinase 3 (Homo sapiens), sequence (P27361 whole entry): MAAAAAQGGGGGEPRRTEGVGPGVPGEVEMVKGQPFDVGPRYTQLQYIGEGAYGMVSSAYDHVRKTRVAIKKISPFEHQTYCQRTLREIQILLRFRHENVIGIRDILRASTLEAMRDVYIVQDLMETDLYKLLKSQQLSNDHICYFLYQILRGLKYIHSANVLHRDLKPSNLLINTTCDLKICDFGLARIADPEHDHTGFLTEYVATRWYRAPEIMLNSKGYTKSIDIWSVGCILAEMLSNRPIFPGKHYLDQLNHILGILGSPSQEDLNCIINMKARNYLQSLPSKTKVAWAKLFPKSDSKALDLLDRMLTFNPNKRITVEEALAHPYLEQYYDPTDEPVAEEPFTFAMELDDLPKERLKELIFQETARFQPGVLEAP
RAC-alpha serine/threonine-protein kinase (Homo sapiens), sequence (P31749 whole entry): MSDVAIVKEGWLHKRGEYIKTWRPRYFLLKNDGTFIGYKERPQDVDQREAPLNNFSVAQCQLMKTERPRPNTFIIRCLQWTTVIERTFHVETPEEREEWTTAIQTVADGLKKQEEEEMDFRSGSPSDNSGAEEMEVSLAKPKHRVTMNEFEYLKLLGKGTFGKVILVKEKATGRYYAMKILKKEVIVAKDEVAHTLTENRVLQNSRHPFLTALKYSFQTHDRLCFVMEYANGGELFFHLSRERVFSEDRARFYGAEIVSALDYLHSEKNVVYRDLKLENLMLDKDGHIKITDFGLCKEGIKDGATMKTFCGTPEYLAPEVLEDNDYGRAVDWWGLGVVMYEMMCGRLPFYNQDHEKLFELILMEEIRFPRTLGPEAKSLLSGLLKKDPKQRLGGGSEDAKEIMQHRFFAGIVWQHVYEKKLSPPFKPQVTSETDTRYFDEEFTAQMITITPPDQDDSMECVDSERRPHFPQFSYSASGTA
Kelch-like ECH-associated protein 1, sequence (Q14145 whole entry): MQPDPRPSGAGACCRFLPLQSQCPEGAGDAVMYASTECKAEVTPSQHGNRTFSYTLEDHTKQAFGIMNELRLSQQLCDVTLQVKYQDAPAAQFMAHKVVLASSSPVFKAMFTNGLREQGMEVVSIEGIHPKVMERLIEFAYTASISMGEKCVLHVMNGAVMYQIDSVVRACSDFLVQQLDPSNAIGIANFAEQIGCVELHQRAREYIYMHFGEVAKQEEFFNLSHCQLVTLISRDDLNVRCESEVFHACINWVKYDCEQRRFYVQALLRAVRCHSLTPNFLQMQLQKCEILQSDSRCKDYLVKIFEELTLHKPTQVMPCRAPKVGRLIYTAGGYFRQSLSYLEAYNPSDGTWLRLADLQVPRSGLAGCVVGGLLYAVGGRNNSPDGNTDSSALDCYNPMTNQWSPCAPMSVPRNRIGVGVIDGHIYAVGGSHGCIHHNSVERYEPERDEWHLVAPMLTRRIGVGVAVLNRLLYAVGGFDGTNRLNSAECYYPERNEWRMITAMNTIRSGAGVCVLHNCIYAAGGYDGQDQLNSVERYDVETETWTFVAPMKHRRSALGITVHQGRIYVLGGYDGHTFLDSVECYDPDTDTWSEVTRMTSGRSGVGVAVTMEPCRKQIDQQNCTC
Mitogen-activated protein kinase 1 (Homo sapiens), sequence (P28482 whole entry): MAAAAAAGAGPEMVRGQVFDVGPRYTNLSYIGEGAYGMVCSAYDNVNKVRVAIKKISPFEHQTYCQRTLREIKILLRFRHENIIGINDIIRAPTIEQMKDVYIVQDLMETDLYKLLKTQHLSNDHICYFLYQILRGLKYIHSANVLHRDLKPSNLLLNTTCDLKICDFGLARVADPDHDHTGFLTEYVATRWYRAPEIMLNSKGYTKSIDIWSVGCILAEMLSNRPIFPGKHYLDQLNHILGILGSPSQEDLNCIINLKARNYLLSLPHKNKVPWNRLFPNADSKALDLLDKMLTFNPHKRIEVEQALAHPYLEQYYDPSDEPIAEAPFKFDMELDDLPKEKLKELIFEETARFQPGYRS

SMILES: CO[C@H]1CC(=O)[C@]2(C)[C@H]3CC[C@]4(C)[C@@H]([C@H](C)[C@H]5CC(C)=C(CO)C(=O)O5)CC[C@H]4[C@@H]3C[C@H]3O[C@]32[C@H]1O
- Activity (TIG-3 [1]): Dose-dependent effect
- Activity (TIG-3 [2]): Non-Toxic
- Activity (TIG-3 [3]): Active
- Activity [4]: Not Active
- Activity (TIG-3 [5]): Non-Toxic
- Activity (TIG-3 [6]): Non-Toxic
- Activity (TIG-3 [7]): Active
- Activity (Homo sapiens): Active
- Activity (WI-38 [8]): Non-Toxic
- Activity [9]: Active
- Activity [10]: Active
- Activity (TIG-3 [11]): Active
- Activity (TIG-3 [12]): Non-Toxic
- Activity (TIG-3 [13]): Dose-dependent effect
- Activity (TIG-3 [14]): Non-Toxic
- Activity [15]: Active
- Activity (TIG-3 [16]): Dose-dependent effect
- Activity (TIG-3 [17]): Non-Toxic
- Activity (TIG-3 [18]): Non-Toxic
- Activity (TIG-3 [19]): Active
- Activity (TIG-3 [20]): Active
- Activity [21]: Active
- Activity (TIG-3 [22]): Non-Toxic
- Activity (WI-38 [23]): Non-Toxic
- Activity (TIG-3 [24]): Non-Toxic
- Activity [25]: Active
